This is one part of a sample in which hits are shown more often than they occur.
INS promoter act = activators of insulin promoter-driven GFP, primary screen, imaging, TRM-6 cells (human fetal islet line), eGFP reporter, cell count; activation, % at 2 µM; plate-scaled: unstimulated 0, stimulated control 100; AID 1296, 2008; actives 0.81% (n = 130,000);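 active means activation at 2 µM above a set limit, confirmed on inspection of the cell images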;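 further: share of cells whose green reporter signal exceeds an intensity cutoff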
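Material: TRM-6 insulin promoter–eGFP reporter cells. Buffer or medium: Low-glucose (5.5 mM) medium with tamoxifen. Probe or stimulus: tamoxifen at 0.75 µM added at seeding for reporter induction. Times: tamoxifen pre-incubation 15 h overnight, then compound exposure 48 h at 37 °C. Detection: high-content imaging of fixed cells with Hoechst nuclear stain.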
A number is an active result.

How did CCS(=O)(=O)c1ccc2oc(SCC(=O)NC3CCCC(C)C3C)nc2c1 (stereo not drawn) do in these assays?
INS promoter act: 92.9

How did CCOc1cccc(OCCOc2ccccc2[N+](=O)[O-])c1 do in these assays?
INS promoter act: inactive

Results for COc1ccc(C(=O)NCc2oc(-c3ccccc3)cc2C(=O)O)cc1 ?
INS promoter act: inactive

Results for COC(=O)C1=C(C)N(CCc2c[nH]c3ccccc23)C(=O)/C1=C\N(C)C ?
INS promoter act: 408.6

What do the screens show for `Cc1cc(N=Nc2ccccc2)c(NCC(O)C(O)C(O)CO)cc1C` (stereo not drawn)?
INS promoter act: inactive

How did Cc1nc2nc(COc3ccccc3)nn2c(C)c1Cl do in these assays?
INS promoter act: 456

Results for O=C(O)c1ccc(COc2ccc(Cl)cc2)o1 ?
INS promoter act: inactive

Results for CN(C)C=Nc1c(Br)cc(Br)c2nonc12 ?
INS promoter act: 203.0

What do the screens show for `O=C(N/N=C1\C2CN3CCN(C2)CC1(c1ccccc1)C3)c1ccc(F)cc1`?
INS promoter act: inactive

What do the screens show for `N#Cc1ccc(CN2CCN(C(=O)c3ccccc3)CC2)c(Cl)c1`?
INS promoter act: inactive

How did COC(=O)C1=C(C)NC(C)=C(C(=O)OC)C1C(=O)OCC(=O)N1c2ccccc2CC1C (stereo not drawn) do in these assays?
INS promoter act: inactive

What do the screens show for `Cc1ccccc1NS(=O)(=O)c1cc(C(N)=O)ccc1C`?
INS promoter act: inactive

Results for O=C(c1ccco1)N(CCC(c1ccccc1)c1ccco1)Cc1ccccc1 (stereo not drawn) ?
INS promoter act: inactive

How did CCCN(CCC)c1nc(N)nc(-c2cc(Cl)ccc2OC)n1 do in these assays?
INS promoter act: 83

How did O=C(CN1CCCCC1)NCCNc1ccc(C(F)(F)F)cc1[N+](=O)[O-] do in these assays?
INS promoter act: inactive

What do the screens show for `Cc1ccc2c(CC(=O)NC3CCCc4ccccc43)coc2c1` (stereo not drawn)?
INS promoter act: inactive

Results for COc1cc2ncnc(NCc3ccc(C)cc3)c2cc1OC ?
INS promoter act: 230.0

How did CCOC(=O)C1=C(N)c2ccccc2CC1C(C)C (stereo not drawn) do in these assays?
INS promoter act: inactive

How did COc1ccc(C(C)NC(=O)Cc2ccc(Br)cc2)cc1 (stereo not drawn) do in these assays?
INS promoter act: inactive

What do the screens show for `Cc1cc(SCC(=O)NC(=O)NCc2ccco2)nc2c(C)cccc12`?
INS promoter act: inactive

How did Cc1ccccc1Nc1ncccc1C(=O)N1CCOCC1 do in these assays?
INS promoter act: inactive

Results for Nc1nc(=S)[nH]c2c1C1(CCCCC1)Cc1ccccc1-2 ?
INS promoter act: inactive

How did CCOC(=O)CNC(=O)C(Cc1ccccc1)NS(=O)(=O)c1cccs1 (stereo not drawn) do in these assays?
INS promoter act: inactive

What do the screens show for `O=C(NCc1cccnc1)C1c2ccccc2C(=O)N1C1CCCCCCC1` (stereo not drawn)?
INS promoter act: 156

Results for CN(C)c1nc(NC(C)(C)C)nc(SCC(=O)Nc2ccccc2)n1 ?
INS promoter act: inactive

What do the screens show for `CCOC(=O)CCCn1ncn2c(cc3occc32)c1=O`?
INS promoter act: inactive

What do the screens show for `c1ccc(-c2nc(-c3ccncc3)no2)cc1`?
INS promoter act: inactive

How did COc1cc2c(cc1NC(=O)CSc1cccc[n+]1[O-])oc1ccccc12 do in these assays?
INS promoter act: inactive

What do the screens show for `CN(C)S(=O)(=O)c1ccc(C(=O)Nc2ccc(CCC(=O)N3CCCC3)cc2)cc1`?
INS promoter act: 448.6

How did CCCc1cc2c(-c3ccccc3)cc(=O)oc2cc1OCc1ccc(C(=O)O)o1 do in these assays?
INS promoter act: inactive

How did CC(C)Oc1ccc(/C(O)=C2/C(=O)C(=O)N(CCN3CCOCC3)C2c2ccccc2)cc1 (stereo not drawn) do in these assays?
INS promoter act: inactive

What do the screens show for `CCSc1n[nH]c(=S)s1`?
INS promoter act: inactive

Results for O=C(CCl)N(c1ccc(Cl)cc1)c1c[nH]c2ccccc12 ?
INS promoter act: 257

How did CCOC(=O)N1CCC(NC(=O)c2cn(-c3ccc(OC)cc3)c(=O)c3ccccc23)CC1 do in these assays?
INS promoter act: inactive

Results for CCOC(=O)CSc1nc2ccc(N3CCOCC3)cc2c(=O)n1Cc1ccc2c(c1)OCO2 ?
INS promoter act: inactive

What do the screens show for `O=C1NC(NS(=O)(=O)c2ccc(Cl)cc2)(C(F)(F)F)C(=O)N1Cc1cccnc1` (stereo not drawn)?
INS promoter act: inactive

Results for Cc1cc(C)nc(NC(=O)CSc2nc3ccccc3o2)n1 ?
INS promoter act: inactive

Results for COc1ccc(Cc2c(O)nc(SCC(=O)NC(C)(C)C)[nH]c2=O)cc1 ?
INS promoter act: inactive

What do the screens show for `CCCNC(=O)c1cnc(Sc2ncc(C(F)(F)F)cc2Cl)n1C`?
INS promoter act: inactive

What do the screens show for `C=CCn1c(NCc2ccc(N(C)C)cc2)nc2ccccc21`?
INS promoter act: inactive

How did Cc1ccc(NCC(O)C(O)C(O)CO)cc1C (stereo not drawn) do in these assays?
INS promoter act: 427

Results for CN(C)c1ccc(CNn2cnnc2SCc2ccc(F)cc2)cc1 ?
INS promoter act: inactive

Results for Cc1cc2cc(CNC(=O)c3cccc([N+](=O)[O-])c3)ccc2[nH]1 ?
INS promoter act: inactive

What do the screens show for `N=c1c2c(-c3ccccc3)c(-c3ccccc3)n(Cc3ccco3)c2ncn1CCO`?
INS promoter act: inactive

Results for Cc1ccc(-n2c(Cl)c(Cl)nc(Cl)c2=O)cc1 ?
INS promoter act: 233.3

How did c1ccc(-c2nn3nnnc3c3ccccc23)cc1 do in these assays?
INS promoter act: inactive

Results for CCOc1ccccc1N(CC(=O)Nc1ccc(S(=O)(=O)N2CCOCC2)cc1)S(=O)(=O)c1ccc(Cl)cc1 ?
INS promoter act: inactive

How did O=C(O)CCn1nnc(-c2cccs2)n1 do in these assays?
INS promoter act: inactive

How did CCN(CC)S(=O)(=O)c1ccc(NS(=O)(=O)c2ccc(F)cc2)cc1 do in these assays?
INS promoter act: inactive

What do the screens show for `COc1cc(S(=O)(=O)Nc2ccc(C)cc2)ccc1N=Cc1c(C)[nH]n(-c2ccccc2)c1=O`?
INS promoter act: inactive

Results for Cc1ccc(NC(=O)CSCC(=O)Nc2ncc3c(n2)CC(c2ccco2)CC3=O)cc1 (stereo not drawn) ?
INS promoter act: inactive

What do the screens show for `CCCc1cc(-n2cnc3ccccc32)n2c(nc3ccccc32)c1C#N`?
INS promoter act: 76

How did CCN(CC)C(NC(=O)c1ccccc1)C(=O)c1ccccc1 (stereo not drawn) do in these assays?
INS promoter act: inactive

Results for Cc1nc2c(C(=O)NCCC(C)C)c[nH]n2c(=O)c1Cc1ccccc1F ?
INS promoter act: inactive

How did Cc1ccccc1CS(=O)(=O)Cc1ccc(C(=O)NCCCN2CCCC2=O)o1 do in these assays?
INS promoter act: inactive

How did O=C(/C=C/c1ccccc1[N+](=O)[O-])N1CCCCC1 do in these assays?
INS promoter act: inactive

How did O=[N+]([O-])c1ccc(COc2ccccc2/C=N/O)cc1 do in these assays?
INS promoter act: 529

What do the screens show for `Cc1nc2ccccc2c(=O)n1CC(=O)N1CCOCC1`?
INS promoter act: inactive

Compound activity as filed in PubChem.
